Only some compounds are listed: those with a hit (about 3.1% of all), similar ones and a draw of the others.
CSC inhib – blocks cancer stem cells; hit rate 1.1% among 300,000; inhibition, % at 7.5 µM; cancer stem cell-like cells viability, luminescence; in the data active means inhibition above about 75%; inconclusive means no clear call, values can overlap the other calls; tested in HMLE shEcad cells
H9c2 TAG inh – triacylglycerol accumulation inhibition; H9c2 cells, Nile Red lipid (TAG) fluorescence; cells loaded with 200 µM oleic acid; AID 651582; hit rate 0.66% among 230,000; inhibition, % at 12.5 µM;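 active means pattern-corrected inhibition of lipid staining of at least 50% with the nuclear-stain viability signal not falling by more than 50%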;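 further: 0% = DMSO wells and 100% = triacsin C control wells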
A1 inh – inhibitors of the anti-apoptotic protein A1, read as caspase activation; MEF A1-2A-BIM cells, Caspase-Glo 3/7 luminescence, 3 h; percent of clofoctol response, vehicle zero; caspase activation, % (concentration not given with the values); hit rate 0.066% among 330,000; AID 2462;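 active means over half of replicate activation scores above 10%, or exactly half above 10 with the replicate mean above 10; inconclusive means replicate mean below 10 yet half the replicates above 10; inactive means over half of replicates below 10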
Beta apoptosis – blocks beta cell apoptosis; INS-1E cytokine-induced death, ATP luminescence, 48 h; percent of positive-control rescue, neutral wells zero; protection from apoptosis, % (test concentration not listed); hit rate 0.8% among 300,000; AID 435005;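 active means Every replicate reaches about 75%, or at least half do and their mean reaches it too, limit read from the data; inconclusive means At least half of replicates reach the limit but their mean does not; inactive means Under half of replicates reach the limit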;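 further: 0% = cytokine-treated negative control wells and 100% = positive control rescue; higher means more ATP so stronger rescue from cytokine killing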
Calb FLC – affects C. albicans growth with fluconazole. C. albicans CaCi-2 (fluconazole-resistant clinical isolate) + fluconazole, Alamar Blue growth, 48 h. growth inhibition, % (concentration not given with the values). hit rate 0.57% among 300,000;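 active means growth inhibition above about 58% in most replicates, limit read from the data, passing the limit was not always enough; inconclusive means exactly half the replicates above a set limit; inactive means most replicates below a set limit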;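 further: all wells also contain fluconazole at 8 µg/ml as a sub-toxic cotreatment; 0% = median of DMSO wells and 100% = median of geldanamycin control wells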
T cruzi inh – blocks replication of Trypanosoma cruzi | T. cruzi beta-gal in NIH3T3, luminescence, 90 h | inhibition, % (no concentration beside the values) | hit rate 1.4% among 300,000;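 active means mean inhibition across valid replicates above about 55%, limit read from the data; inconclusive means mean below that limit but half or more replicates reach it; inactive means mean below it, under half of replicates reach it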;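 further: signal also drops with host cell toxicity which is not excluded here; 0% = plate median of DMSO wells and 100% = zero luminescence signal; higher percent means less beta-gal luminescence so fewer parasites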
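System: NIH/3T3 fibroblasts plus reporter T. cruzi. Medium: DMEM plus 2% FBS. Probe or stimulus: 5000 reporter trypomastigotes per well. Compound: single 50 nL compound addition per well in DMSO. Incubation: co-culture of at least 90 h after 3 h attachment. Detection: GalScreen β-gal luminescence, detergent lysis, 60 min. Evaluation: parasite load inhibition, %.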
Numbers without * were called inactive.

Results for O=C(/C=C/c1ccc(N2CCCCC2)c([N+](=O)[O-])c1)c1ccc(O)cc1 ?
CSC inhib: 110*; H9c2 TAG inh: -8; A1 inh: 0; Beta apoptosis: 7; Calb FLC: -1; T cruzi inh: 17

What do the screens show for `O=C(C1CCC1)N1CCc2cc(S(=O)(=O)Nc3ccc4c(c3)OCCO4)ccc21`?
CSC inhib: -6; H9c2 TAG inh: -30; A1 inh: -1; Beta apoptosis: 79*; Calb FLC: -4; T cruzi inh: 7

How did O=C(NC1CCCCC1)NS(=O)(=O)c1ccc2c(c1)CCC2 do in these assays?
H9c2 TAG inh: 17

How did CCOC(=O)Nc1ccc2c(c1)Nc1ccccc1S2 do in these assays?
CSC inhib: -3; A1 inh: 0; Beta apoptosis: 5; Calb FLC: 13; T cruzi inh: 63*

What do the screens show for `CCCCC(CCC(=O)O)(C(=O)OCC)c1csc(Nc2ccc(C)cc2)n1` (stereo unspecified)?
CSC inhib: 0; A1 inh: 0; Beta apoptosis: -11; Calb FLC: -1; T cruzi inh: -12

What do the screens show for `CCn1ccnc1CN(C)Cc1cn(-c2cccc(C)c2)nc1-c1cccc(F)c1`?
CSC inhib: 63; H9c2 TAG inh: -5; A1 inh: 1; Beta apoptosis: 20; Calb FLC: -9; T cruzi inh: 55*

How did COc1cc(C)nc(NCc2ccccc2)n1 do in these assays?
CSC inhib: -7; H9c2 TAG inh: 0; A1 inh: 1; Beta apoptosis: -5; Calb FLC: -7; T cruzi inh: 8

What do the screens show for `COc1ccc(C(=O)CC(=O)c2ccc(C(C)(C)C)cc2)cc1`?
H9c2 TAG inh: 10

How did O=C(Cn1cnc2cc([N+](=O)[O-])ccc2c1=O)Nc1ccc2c(c1)OCO2 do in these assays?
CSC inhib: -7; H9c2 TAG inh: 14; A1 inh: -1; Beta apoptosis: -4; Calb FLC: 5; T cruzi inh: 55*

Results for CCc1noc(C)c1C(=O)N(C)CC(=O)Nc1ccc(OC)cc1 ?
CSC inhib: -5; H9c2 TAG inh: -10; A1 inh: 0; Calb FLC: -7; T cruzi inh: 6

How did Cc1ccc(C)c2[nH]c(=O)c(CN(Cc3ccco3)C(=O)Nc3ccccc3)cc12 do in these assays?
CSC inhib: -6; H9c2 TAG inh: 4; A1 inh: -1; Beta apoptosis: 5; Calb FLC: -3; T cruzi inh: 17

How did CCCCn1c(=O)[nH]c(=O)c2c1nc(-c1ccc(C)c([N+](=O)[O-])c1)n2CC do in these assays?
CSC inhib: -5; H9c2 TAG inh: 7; A1 inh: 0; Beta apoptosis: 15; Calb FLC: 2; T cruzi inh: -17

What do the screens show for `COc1cc(/C=N/Nc2ccc(F)cc2F)cc(OC)c1OC`?
CSC inhib: 70; A1 inh: 1; Beta apoptosis: 5; Calb FLC: 126*; T cruzi inh: 19

Results for CCCCCCCNC(=O)C1(CC2CC(c3ccccc3)=NO2)CCN(C(=O)c2ccccc2)CC1 (stereo unspecified) ?
CSC inhib: 19; H9c2 TAG inh: 7; A1 inh: -1; Beta apoptosis: 7

What do the screens show for `O=C(CC(=O)NC1CCCCC1)N/N=C/c1ccccc1[N+](=O)[O-]`?
A1 inh: -2; Beta apoptosis: -3; Calb FLC: -3; T cruzi inh: 1

How did CC(=O)Cc1cc(O)c2ccccc2c1OC(=O)c1ccc(Br)cc1 do in these assays?
CSC inhib: 37; H9c2 TAG inh: 32; A1 inh: 0; Beta apoptosis: 108*; Calb FLC: 1; T cruzi inh: -24

Results for CCNC(=O)C1(C)CCN(C(=O)c2ccc(OC)c(OC)c2)C1 (stereo unspecified) ?
H9c2 TAG inh: 17

Results for Cc1cc(C)c(C(=O)Cn2cnc3cc([N+](=O)[O-])ccc3c2=O)cc1C ?
CSC inhib: 7; H9c2 TAG inh: 36; A1 inh: 0; Beta apoptosis: -1; Calb FLC: -3; T cruzi inh: 68*

How did Cc1cc(C)cc(CC(=O)N2CCC2(C)C(=O)NS(=O)(=O)c2cccc(F)c2)c1 (stereo unspecified) do in these assays?
H9c2 TAG inh: -1

How did Clc1nc2c(-c3ccccc3)nnn2c2ccccc12 do in these assays?
CSC inhib: 71; H9c2 TAG inh: 6; A1 inh: -5; Beta apoptosis: -5; Calb FLC: -6; T cruzi inh: 64*

What do the screens show for `COc1cc(C=NNc2ccccc2[N+](=O)[O-])cc(OC)c1OC`?
H9c2 TAG inh: 7

What do the screens show for `CC(NC(=O)COc1ncnc2cc([N+](=O)[O-])ccc12)c1ccccc1` (stereo unspecified)?
CSC inhib: -5; A1 inh: 0; Beta apoptosis: 4; Calb FLC: -6; T cruzi inh: -11

Results for COc1cc(/C=C2\CC(C(C)(C)C)C/C(=C\c3cc(OC)c(OC)c(OC)c3)C2=O)cc(OC)c1OC (stereo unspecified) ?
CSC inhib: 107*; A1 inh: -1; Beta apoptosis: 98*; Calb FLC: 4; T cruzi inh: 50

What do the screens show for `COc1cc(C(CCN2CCCC2)c2c(OC)cc(OC)c3c(C)cc(=O)oc23)cc(OC)c1OC` (stereo unspecified)?
CSC inhib: -15; H9c2 TAG inh: 23; A1 inh: 1; Beta apoptosis: -3; Calb FLC: -4; T cruzi inh: 36

What do the screens show for `O=C(Nc1cccc(NC(=O)c2cc([N+](=O)[O-])ccc2Cl)n1)c1cc([N+](=O)[O-])ccc1Cl`?
CSC inhib: 67; H9c2 TAG inh: 45; A1 inh: 0; Beta apoptosis: 104*; Calb FLC: 2; T cruzi inh: 15

What do the screens show for `O=C(Nc1ccccc1N1CCN(C(=O)c2ccc(Cl)cc2)CC1)c1ccc([N+](=O)[O-])o1`?
CSC inhib: -6; H9c2 TAG inh: 45; A1 inh: -1; Beta apoptosis: 58; Calb FLC: -4; T cruzi inh: 62*

How did CCc1ccc2nc(SCC(=O)N3CC(=O)Nc4ccccc43)c(C#N)cc2c1 do in these assays?
CSC inhib: -9; H9c2 TAG inh: 51*; A1 inh: 0; Beta apoptosis: 20; T cruzi inh: 9

How did CCCc1ccc(-c2ccc(/C=C/C(=O)O)cc2)nc1 do in these assays?
CSC inhib: -16; A1 inh: -7; Beta apoptosis: 0; Calb FLC: 15; T cruzi inh: -11

Results for O=S(=O)(NCC1CN(S(=O)(=O)c2c(F)cccc2F)C1)c1ccc2c(c1)OCCO2 ?
CSC inhib: 3; H9c2 TAG inh: -24; A1 inh: -1; Beta apoptosis: 12

Results for CCOC(=O)c1c(-c2ccccc2)csc1NC(=O)c1nn(CC)cc1Br ?
CSC inhib: 80*; A1 inh: 0; Beta apoptosis: 16; Calb FLC: 2; T cruzi inh: 63*

How did O=C(Nc1ccccc1N1CCOCC1)c1cccc(F)c1 do in these assays?
CSC inhib: 13; H9c2 TAG inh: 4; A1 inh: 3; Beta apoptosis: -1; Calb FLC: 7; T cruzi inh: -4

Screening data (PubChem)
